In the library only some 4.3% were active in any assay of this set; here they are far more common.
ALR inh: inhibitors of human ALR sulfhydryl oxidase, primary screen, biochemical, H2O2 detection, HRP-luminol luminescence, single point | FAD-linked sulfhydryl oxidase ALR (Homo sapiens), P55789 | purified ALR, DTT oxidation | inhibition, % (test concentration not listed) | 290,000 tested, 3.8% active | AID 485317, 2010;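 active = mean replicate inhibition above about 79%, with every replicate also reaching it, limit read from the data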
Target sequence (P55789 whole entry, looked up): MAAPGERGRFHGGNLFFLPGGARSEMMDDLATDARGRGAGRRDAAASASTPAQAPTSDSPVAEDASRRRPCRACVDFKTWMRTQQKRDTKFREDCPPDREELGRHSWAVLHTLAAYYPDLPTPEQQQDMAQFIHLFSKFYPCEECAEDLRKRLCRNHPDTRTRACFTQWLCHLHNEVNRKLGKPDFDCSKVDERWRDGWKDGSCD
CAL PDZ FP-1: CAL PDZ peptide-binding inhibitors, primary screen, biochemical, fluorescence polarization, Cer-tagged CAL PDZ, HTS. 330,000 tested, 0.02% active. purified CAL PDZ, TMR-peptide fluorescence polarization, 1 h. AID 504414, 2011. inhibition, % at 20 µM. Golgi-associated PDZ and coiled-coil motif-containing protein (Homo sapiens), Q9HD26;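 active = highest replicate inhibition of at least 40%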;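 also: plate controls were DMSO neutral control wells for no effect and unlabeled competitor peptide control wells for full effect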
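Control set: unlabelled peptide and DMSO controls / Material: purified CerCALP PDZ construct / Timing: 1 h incubation at room temperature before polarization reading / Doses: 20 µM, one dose / Detection: fluorescence polarization (mP)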
Rtt109 Vps75: inhibitors of C. albicans Rtt109/Vps75 HAT, primary screen, biochemical, ThioGlo CoA-SH fluorescence, plate reader | purified Rtt109/Vps75, 4 h | inhibition, % at 34.9 µM | 330,000 tested, 0.16% active | AID 540336, 2011;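 active = inhibition of at least 50% in every replicate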
CAL PDZ FP-2: untagged CAL PDZ binding inhibitors, primary screen, biochemical, fluorescence polarization, HTS. inhibition, % at 24.9 µM. purified CAL PDZ, TMR-peptide fluorescence polarization, 1 h. Golgi-associated PDZ and coiled-coil motif-containing protein (Homo sapiens), Q9HD26. 300,000 tested, 0.92% active;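 active = mean inhibition of at least 30% with at least half of replicates also reaching 30%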;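 also: 0% = DMSO neutral control and 100% = excess unlabeled competitor peptide PRC23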
Dyrk1A ADPGlo: rat Dyrk1A kinase inhibitors, primary screen, biochemical, single point, plate reader; AID 504441, 2011; ADP-Glo luminescence, NFATc1 peptide; inhibition, % at 12.5 µM; Dual specificity tyrosine-phosphorylation-regulated kinase 1A (Rattus norvegicus), Q63470; 310,000 tested, 0.43% active; in the data active = inhibition above about 50%;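 also: plate controls were vehicle with enzyme for no effect and no enzyme for full effect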
An asterisk follows results filed as active.

C/C(=N\Nc1ccc(C(=O)O)cc1)c1ccc2c(c1)Nc1ccccc1S2 was read as ALR inh 100*, CAL PDZ FP-1 -1, Rtt109 Vps75 15, CAL PDZ FP-2 -1 and Dyrk1A ADPGlo 22.
`Cc1oc(-c2ccccc2F)nc1CS(=O)CC(=O)NCc1ccc(F)cc1` (centres undefined) gave ALR inh 99*, CAL PDZ FP-1 -1, Rtt109 Vps75 -1 and Dyrk1A ADPGlo 1.
Cc1nc2sccn2c(=O)c1S(=O)(=O)N1CCN(c2ccc(F)cc2)CC1 was read as ALR inh 95*, CAL PDZ FP-1 0, Rtt109 Vps75 6, CAL PDZ FP-2 -5 and Dyrk1A ADPGlo 1.
Screening NC(=O)NC(CC(=O)NCCc1ccccn1)c1ccccc1Cl (centres undefined) returned CAL PDZ FP-1 -4, Rtt109 Vps75 -6, CAL PDZ FP-2 0 and Dyrk1A ADPGlo -1.
COc1ccc(N2CCN(CC(=O)N3N=CCC3c3ccccc3)CC2)cc1 (centres undefined) was read as ALR inh 84*, CAL PDZ FP-1 -3, Rtt109 Vps75 16, CAL PDZ FP-2 -2 and Dyrk1A ADPGlo 0.
O=C(CNC(=O)c1cccc([N+](=O)[O-])c1)NC1CCCc2ccccc21 (centres undefined) was read as CAL PDZ FP-1 -1, Rtt109 Vps75 2 and CAL PDZ FP-2 35*.
`CC(=O)OC1CC(C)(C)N(OC(=O)c2ccc(N)cc2)C(C)(C)C1` gave ALR inh 98*, CAL PDZ FP-1 1, Rtt109 Vps75 -9 and Dyrk1A ADPGlo -4.
Screening O=C1c2cccc(NCCCNCCO)c2C(=O)c2cccc(NCCCNCCO)c21 returned CAL PDZ FP-1 7, Rtt109 Vps75 2, CAL PDZ FP-2 -3 and Dyrk1A ADPGlo 22.
Screening COc1ccc(-c2cc(C(F)(F)F)nc(S(=O)(=O)CCC(=O)N3CCOCC3)n2)cc1 returned ALR inh 90*, CAL PDZ FP-1 0, Rtt109 Vps75 7, CAL PDZ FP-2 3 and Dyrk1A ADPGlo 2.
For Cc1cc(Cl)ccc1OCCCC(=O)NO the results were ALR inh 99*, CAL PDZ FP-1 0, Rtt109 Vps75 -6, CAL PDZ FP-2 1 and Dyrk1A ADPGlo 13.
Screening CC(C)c1ccc(NC(=O)Cc2c(C(=O)O)n(C)c3ccccc23)cc1 returned ALR inh 97*, CAL PDZ FP-1 -1, Rtt109 Vps75 4, CAL PDZ FP-2 -2 and Dyrk1A ADPGlo -8.
`CCn1c(O)c(C2=NCCCC2)c2ccccc21` gave CAL PDZ FP-1 -1, Rtt109 Vps75 28, CAL PDZ FP-2 1 and Dyrk1A ADPGlo 4.
For CCN(CC)CCN(C(=O)/C=C/c1cccs1)c1nc2ccc(OC)cc2s1 the results were CAL PDZ FP-1 -1, Rtt109 Vps75 -5 and CAL PDZ FP-2 -3.
For COc1ccc(CCNC(=O)CS(=O)Cc2nc(-c3ccc(C)cc3)oc2C)cc1OC (centres undefined) the results were ALR inh 99*, CAL PDZ FP-1 -1, Rtt109 Vps75 8, CAL PDZ FP-2 3 and Dyrk1A ADPGlo -4.
COc1cc(Cl)c(C)cc1NC(=O)CN1C(=O)C2CC=CCC2C1=O (centres undefined) was read as ALR inh -10, CAL PDZ FP-1 -1, Rtt109 Vps75 1, CAL PDZ FP-2 -1 and Dyrk1A ADPGlo 3.
For O=C(CCCN1C(=O)/C(=C/c2ccccc2Cl)SC1=S)NNC(=O)c1ccccc1 the results were ALR inh 18, CAL PDZ FP-1 0, Rtt109 Vps75 -1, CAL PDZ FP-2 -6 and Dyrk1A ADPGlo 3.
For Cc1ccc(NC(=O)c2ccc(=O)[nH]n2)cc1C the results were ALR inh -13, CAL PDZ FP-1 0, Rtt109 Vps75 4, CAL PDZ FP-2 0 and Dyrk1A ADPGlo 1.
Cc1ccc(Nc2nc(CSc3nnnn3-c3ccccc3)cs2)cc1 was read as ALR inh 9, CAL PDZ FP-1 0, Rtt109 Vps75 -2, CAL PDZ FP-2 -2 and Dyrk1A ADPGlo 0.
